Laboratory results from ChEMBL document CHEMBL1123247, “Nucleoside conjugates. 7. Synthesis and antitumor activity of 1-beta-D-arabinofuranosylcytosine conjugates of ether lipids” (J Med Chem, 1986).

What was measured:
AMML = experiment: Compound was tested for the inhibition of AMML (acute myelomonocytic leukemia); format: functional, cell-based; conditions: Homo sapiens
Method in brief: (§1)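 Human leukemia and solid tumor cells in culture were exposed to compound for 48 h. Viability was scored by trypan blue dye exclusion. IC50 (50% inhibition) was estimated from response curves of three separate experiments.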

CML/BC = experiment: Compound was tested for the inhibition of CML/BC(chronic myeloid leukemia, blast crisis); format: functional, cell-based; conditions: Homo sapiens; method in brief: as §1
Glioblastoma cell line = experiment: Compound was tested for the inhibition of glioblastoma; format: functional, cell-based; conditions: Homo sapiens; method in brief: as §1
HL-60 = experiment: Compound was tested for the inhibition of human HL60 Leukemia; format: functional, cell-based; method in brief: as §1
L1210 [1] = experiment: Antitumor activity was determined against the ip implanted L1210 leukemia in mice by percent median survival rate (treated/control) at 300 mg/kg (treatment of 1qd schedule) dosage; 9.5/8.0; format: functional, Mus musculus; conditions: route intraperitoneal
Method in brief: (§2)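 DBA/2J mice, 23-28 g, in groups of 6, were inoculated ip with 1×10^6 L1210 cells on day 0. Dosing was ip starting 24 h later on the stated daily schedules. Conjugates were given as sonicated solutions and reference prodrugs as suspensions in 0.9% NaCl with 0.5% Tween-80. Mice were observed daily until death or 45 days. Median survival T/C was calculated from survivors per NCI protocols.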

L1210 [2] = experiment: Antitumor activity was determined against the ip implanted L1210 leukemia in mice by range in survival days at 300 mg/kg (treatment of 1qd schedule) dosage; Range is 9-10; format: functional, Mus musculus; conditions: route intraperitoneal; method in brief: as §2
L1210 [3] = experiment: Antitumor activity was determined against the ip implanted L1210 leukemia in mice by range in survival days at 80 mg/kg (treatment of 1-5qd schedule) dosage; Range is 17-18; format: functional, Mus musculus; conditions: route intraperitoneal; method in brief: as §2
L1210 [4] = experiment: Antitumor activity against the ip implanted L1210 leukemia in mice expressed as optimal dose (1-5qd treatment schedule) required to produce greatest increase in life span was determined; format: functional, Mus musculus
Method in brief: (§3)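 DBA/2J mice, groups of 6 (23-28 g), were inoculated ip with 1 × 10^6 L1210 cells on day 0. Dosing was ip from 24 h, in 0.9% NaCl with 0.5% Tween-80 (sonicated solution or suspension). Mice were observed daily until death or day 45. Median survival T/C followed NCI protocols, and ILS = (T/C − 1) × 100. Active range means doses giving ILS ≥25%; optimal dose means greatest ILS.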

L1210 [5] = experiment: Antitumor activity against the ip implanted L1210 leukemia in mice expressed as optimal dose (1 qd treatment schedule) required to produce greatest increase in life span was determined; format: functional, Mus musculus; method in brief: as §3
L1210 [6] = experiment: Antitumor activity was determined against the ip implanted L1210 leukemia in mice by change in […] at 80 mg/kg (treatment of 1-5qd schedule) dosage; format: functional, Mus musculus; conditions: route intraperitoneal
Method in brief: (§4)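 DBA/2J mice, 6 per group (wt 23-28 g), inoculated ip with 1×10^6 L1210 cells on day 0. Treatment was given ip in 0.9% NaCl with 0.5% Tween-80, starting 24 h later. Weight change was taken on day 8. Mice were observed daily until death or 45 days. Median survival T/C and %ILS = (T/C − 1) × 100 came from survivors per NCI protocols, and 45-day survivors were counted.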

L1210 [7] = experiment: Antitumor activity was determined against the ip implanted L1210 leukemia in mice by change in […] at 300 mg/kg (treatment of 1qd schedule) dosage; format: functional, Mus musculus; conditions: route intraperitoneal; method in brief: as §4
L1210 [8] = experiment: Antitumor activity was determined against the ip implanted L1210 leukemia in mice by 45-day survivors in mice at 300 mg/kg (treatment of 1qd schedule) dosage; format: functional, Mus musculus; conditions: route intraperitoneal
Method in brief: (§5)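 DBA/2J mice in groups of 6 (wt 23-28 g) were inoculated ip with 1×10^6 L1210 cells on day 0. Dosing was ip from 24 h, in 0.9% NaCl with 0.5% Tween-80 (conjugates sonicated), across a range of doses. Mice were observed daily until death or 45 days. Median T/C was computed from survivors per NCI protocols, and ILS = (T/C − 1)×100.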

L1210 [9] = experiment: Antitumor activity was determined against the ip implanted L1210 leukemia in mice by 45-day survivors in mice at 80 mg/kg (treatment of 1-5qd schedule) dosage; format: functional, Mus musculus; conditions: route intraperitoneal; method in brief: as §5
L1210 [10] = experiment: Antitumor activity was determined against the ip implanted L1210 leukemia in mice by percent increase in life span at 80 mg/kg (treatment of 1-5qd schedule) dosage; format: functional, Mus musculus; conditions: route intraperitoneal; method in brief: as §5
L1210 [11] = experiment: Antitumor activity was determined against the ip implanted L1210 leukemia in mice by percent median survival rate (treated/control) at 80 mg/kg (treatment of 1-5qd schedule) dosage; 18.0/7.0; format: functional, Mus musculus; conditions: route intraperitoneal; method in brief: as §2
L1210 [12] = experiment: Antitumor activity was determined against the ip implanted L1210 leukemia in mice by percent increase in life span at 300 mg/kg (treatment of 1qd schedule) dosage; format: functional, Mus musculus; conditions: route intraperitoneal; method in brief: as §5
NSCLC = experiment: Compound was tested for the inhibition of non- small cell lung cancer; format: functional, cell-based; conditions: Homo sapiens; method in brief: as §1
P388 [13] = experiment: Antitumor activity was determined against the ip implanted P388 leukemia in mice by percent increase in life span at 60 mg/kg (1-5qd treatment schedule) dosage; format: functional, Mus musculus; conditions: route intraperitoneal
Method in brief: (§6)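 DBA/2J mice, 23-33 g, in groups of 6, were inoculated ip with 1×10^6 P388 cells on day 0. Dosing was ip from 24 h on the stated schedules, in 0.9% NaCl with 0.5% Tween-80 (sonicated solution or suspension). Survival was followed daily until death or 45 days. Median T/C was calculated from survivors per NCI protocols, with ILS = (T/C − 1) × 100.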

P388 [14] = experiment: Antitumor activity was determined against the ip implanted P388 leukemia in mice by percent median survival rate (treated/control) at 300 mg/kg (1 qd treatment schedule) dosage; 12.5/11.0; format: functional, Mus musculus; conditions: route intraperitoneal
P388 [15] = experiment: Antitumor activity was determined against the ip implanted P388 leukemia in mice by 45-day survivors in mice at 300 mg/kg (1 qd treatment schedule) dosage; format: functional, Mus musculus; conditions: route intraperitoneal; method in brief: as §6
P388 [16] = experiment: Antitumor activity was determined against the ip implanted P388 leukemia in mice by 45-day survivors in mice at 60 mg/kg (1-5qd treatment schedule) dosage; format: functional, Mus musculus; conditions: route intraperitoneal; method in brief: as §6
P388 [17] = experiment: Antitumor activity was determined against the ip implanted P388 leukemia in mice by percent median survival rate (treated/control) at 60 mg/kg (1-5qd treatment schedule) dosage; 21.0/12.0; format: functional, Mus musculus; conditions: route intraperitoneal
P388 [18] = experiment: Antitumor activity against ip implanted P388 leukemia in mice expressed as active dose range (1-5qd treatment schedule) required to produce increase in life span by >25% was determined; Range is 60-80; format: functional, Mus musculus
Method in brief: (§7)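 P388 leukemia: 1 × 10^6 cells were given ip on day 0 to DBA/2J mice, groups of 6 (23-33 g). Treatment was ip from 24 h after inoculation, vehicle 0.9% NaCl with 0.5% Tween-80. Mice were observed daily until death or 45 days. Median survival T/C was calculated from survivors per NCI protocols, and ILS = (T/C − 1) × 100. Active range means doses giving ILS ≥25%; optimal dose means greatest ILS.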

P388 [19] = experiment: Antitumor activity was determined against the ip implanted P388 leukemia in mice by range in survival days at 60 mg/kg (1-5qd treatment schedule) dosage; Range is 18-21; format: functional, Mus musculus; conditions: route intraperitoneal
P388 [20] = experiment: Antitumor activity was determined against the ip implanted P388 leukemia in mice by change in […] at 300 mg/kg (1 qd treatment schedule) dosage; format: functional, Mus musculus; conditions: route intraperitoneal
Method in brief: (§8)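 P388 leukemia, 1×10^6 cells implanted ip on day 0 into DBA/2J mice, groups of 6 (wt 23-33 g). Dosing ip started 24 h post-inoculation, vehicle 0.9% NaCl containing 0.5% Tween-80. Animals were observed daily until death or 45 days. Outputs were weight change, median survival T/C from survivors per NCI protocols, and %ILS = (T/C − 1) × 100.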

P388 [21] = experiment: Antitumor activity was determined against the ip implanted P388 leukemia in mice by change in […] at 60 mg/kg (1-5qd treatment schedule) dosage; format: functional, Mus musculus; conditions: route intraperitoneal; method in brief: as §8
P388 [22] = experiment: Antitumor activity was determined against the ip implanted P388 leukemia in mice by range in survival days at 300 mg/kg (1 qd treatment schedule) dosage; Range is 3-18; format: functional, Mus musculus; conditions: route intraperitoneal
P388 [23] = experiment: Antitumor activity was determined against the ip implanted P388 leukemia in mice by percent increase in life span at 300 mg/kg (1 qd treatment schedule) dosage; format: functional, Mus musculus; conditions: route intraperitoneal; method in brief: as §6
P388 [24] = experiment: Antitumor activity against the ip implanted P388 leukemia in mice expressed as optimal dose (1-5qd treatment schedule) required to produce greatest increase in life span was determined; format: functional, Mus musculus; set-up: unit: mg/kg; method in brief: as §7
P388 [25] = experiment: Antitumor activity against the ip implanted P388 leukemia in mice expressed as optimal dose (1 qd treatment schedule) required to produce greatest increase in life span was determined; format: functional, Mus musculus; method in brief: as §7
[26] = tested on: Small cell lung cancer cell line; experiment: Compound was tested for the inhibition of small cell lung cancer; format: functional, cell-based; conditions: Homo sapiens; method in brief: as §1
L1210 [27] = experiment: Antitumor activity against ip implanted L1210 leukemia in mice expressed as active dose range (1-5qd treatment schedule) required to produce increase in life span by >25% was determined; Range is 10-120

CCCCCCCCCCCCCCCCCCOCC(COP(=O)(O)OP(=O)(O)OC[C@H]1O[C@@H](n2ccc(N)nc2=O)[C@@H](O)[C@@H]1O)OC (mixture of isomers)
IC50 (AMML): 2.3 µM
IC50 (CML/BC): 1.2 µM
IC50 (Glioblastoma cell line): 47 µM
IC50 (HL-60): 13 µM
median survival time (L1210 [1]): 9.5 days
Range (L1210 [2]): 9
Range (L1210 [3]): 17
Optimal dose (L1210 [4]): 80 mg
Optimal dose (L1210 [5]): 300 mg/kg/day
Weight change (L1210 [6]): -1.53 g mouse-1
Weight change (L1210 [7]): 2.58 g mouse-1
Survivors (L1210 [8]): 0
Survivors (L1210 [9]): 0
ILS (L1210 [10]): 157
T/C (L1210 [11]): 18%
ILS (L1210 [12]): 12
IC50 (NSCLC): 38 µM
ILS (P388 [13]): 75
T/C (P388 [14]): 12.5%
Survivors (P388 [15]): 0
Survivors (P388 [16]): 0
T/C (P388 [17]): 21%
Active dose range (P388 [18]): 60 mg/kg/day
Range (P388 [19]): 18
Weight change (P388 [20]): 0.38 g mouse-1
Weight change (P388 [21]): 0.04 g mouse-1
Range (P388 [22]): 3
ILS (P388 [23]): 14
Optimal dose (P388 [24]): 60 mg
Optimal dose (P388 [25]): 300 mg
IC50 [26]: > 100 µM
Active dose range (L1210 [27]): 10 mg/kg/day
